Experimental data pooled from the literature.
Protocols differ between the studies behind these lines. ≈ marks a conversion by molar mass, not a printed value.
Organism: Mycolicibacterium smegmatis
Read-out: microbial growth

COCCOc1ccc(-c2c[nH]c(N)n2)cc1 has an MIC of greater than 200 µM (ATCC700084 MC^2155; 48 h).
With Cc1cc(N)c2ccccc2[n+]1CCCCCCCCCC[n+]1c(C)cc(N)c2ccccc21 the inhibition zone was 18 mm (disc diffusion; 50 µg/disc).
With Cc1nc2sc3ccccc3n2c1C(=O)N1CCN(Cc2cn(-c3cccc(Cl)c3)nn2)CC1 the IC50 was 52.7 µM (72 h).
NNC(=O)c1ccncc1 gave an MIC of 5 µg/mL (resazurin; MC^2155; 24 h).
With Cc1ccc(-n2cc(CN3CCN(C(=O)c4c(C)nc5sc6ccccc6n45)CC3)nn2)cc1C the IC50 was 5.7 µM (72 h).
NC[C@@H]1O[C@H](O[C@H]2[C@@H](O)[C@H](O[C@@H]3[C@@H](O)[C@H](N)C[C@H](N)[C@H]3O[C@H]3O[C@H](CO)[C@@H](O)[C@H](O)[C@H]3N)O[C@@H]2CO)[C@H](N)[C@@H](O)[C@@H]1O has an MIC of 1 µg/mL (broth dilution; 72 h).
The IC50 of CC(C)=CCC/C(C)=C/CNCCNC1C2CC3CC(C2)CC1C3 (stereo not drawn) is reported as 2.5 µM (48 h).
The MIC of CCc1ccc(-c2c[nH]c(N)n2)cc1 is reported as 100 µM (ATCC700084 MC^2155; 48 h).
The IC50 of Cc1nc2sccn2c1C(=O)N1CCN(CCn2cc(CSc3nc4ccccc4[nH]3)nn2)CC1 is reported as 16.4 µM (72 h).
ON=C1C2CC3CC(C2)CC1C3 has an IC50 of greater than 500 µM (48 h).
With Cc1nc2sc3ccccc3n2c1C(=O)N1CCN(Cc2cn(-c3ccc([N+](=O)[O-])cc3)nn2)CC1 the IC50 was greater than 128 µM (72 h).
O=C(N[C@H](CO)[C@H](O)c1ccc([N+](=O)[O-])cc1)C(Cl)Cl gave an MIC90 of 125 µg/mL (≈ 387 µM) (ATCC14468).
